# According to the RNAGym collection of RNA variant scans (doi:10.1126/science.aae0568):
# This sample holds only a part of the variants without activity.
# B1: tRNA (parent)
# chain: GUUCCGUUGGCGUAAUGGUAACGCGUCUCCCUCCUAAGGAGAAGACUGCGGGUUCGAGUCCCGUACGGAACG
# Variants of: B1
# Experiment: yeast fitness relative to wild type (ratio to wild type); higher = fitter; tRNA-Arg(CCU), competitive growth, 37 C, YPD
# In short: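 A pool of Saccharomyces cerevisiae strains, each with a tRNA-Arg(CCU) gene variant at the native genomic locus, was competed in YPD at 37°C for 24 hours across six parallel replicates. The variants had been chemically synthesised at a 3% per-site mutation rate over 69 sites, and gene amplicons before and after competition were read by 100-nucleotide paired-end sequencing. Darwinian fitness relative to wild type rested on changes in genotype frequencies. Genotypes required ≥ 100 starting reads, and estimates < 0.5 were set to 0.5.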
row,Variant,yeast fitness
1,GUUCCGUUGGCGUUAUGGUAACGCGUCUCCCUCCUAAGGUGUAGACUGCGAGUUCGAGUCCCGUACGGAACG,0.62
2,GUUCCGUUGGCGUUAUGGUAACGCGUCUCCCUCCUAAGGAGACGACUGCGGGUUCGAGUCCCGUUCGGAACG,≤ 0.5
3,GUUCCGUUGGCGUUAUGGUAACGCGUCUCCCUCCUAUGGAGAAGACUGCGGGUUCGAGUCGUGUACGGAACG,≤ 0.5
4,GUUCCGUUGGCGUUAUGGUAACGCGUCUCCCUCCUUAGGAGAAGACUGCGGGUUCGAGUCCCAUACGGAACG,0.533
5,GUUCCGUUGGCGUUAUGGUAAAGCGUCUCCCUCCUAAGGAGAGGACUGCGGCUUCGAGUCCCGUACGGAACG,≤ 0.5
6,GUUCCGUUGGCGUUAUGGUAUCGCGUCUCCCUCCUAAGGAGAAGACUGUGGGUUCGAGUCCCGUACCGAACG,≤ 0.5
7,GUUCCGUUGGCGUUAUGGUAACGCGUCUCCCUCCUAAGGCGAAGACUGCGGGUUCGAGUCCCGUAAGGAACG,≤ 0.5
8,GUUCCGUUGGCGUUAUGGUAGCGCGUCUCCCUCCUAAGCAGAAGGCUGCUGGCUCGAGUCCCGUACGGAACG,≤ 0.5
9,GUUCCGUUGGCGUUAUGGUAACGCGUCUCCCUCCUAAGGAGAGGACUGCGGGUUCGCGUGACGUACGGAACG,≤ 0.5
10,GUUCCGUUGGCGUUAUGGUAACGCGUCUCCCUCCUAAGGCGAAGACUGCGGGUUCGCGUUCCGUACGGAACG,≤ 0.5
11,GUUCCGUUGGCGUUAUGGUAACGCGUCUCCCUCCUAAGGAGAAGACUGCGGGUUCGAGUCCCGUACGGGACG,0.608
12,GUUCCGUUGGCGUUAUGGUAACGCGUCUCCCUCCUAAGGAGAAGACUGCGGGUUCGAGUCCCGUACGGCACG,0.635
13,GUUCCGUUGGCGUUAUGGUAACGCGUCUCCCUCCUACGGAGAAGACUGCGGGUUCGAGUCCCGUACGGAACG,0.627
14,GUUCCGUUGGCGUUAUGGUAACGCGUCUCCCUCCUAGGGAGAAGACUGCGGGUUCGAGUCCCGUACGGAACG,0.6
15,GUUCCGUUGGCGUUAUGGUAACGCGUCUCCCUCCUAAGGUGAAGACUGCGGGUUCGACUCCCGUACGGAACG,0.547
16,GUUCCGUUGGCGUUAUGGUAACGCGUCUCCCUCCUAAGGAGUAGACUGCGGGUUCGAGUCUCGUAUGGAACG,≤ 0.5
17,GUUCCGUUGGCGUUAUGGUAACGCGUCUCCCUCCUAAGGUGAAGACUGCGGGUUCGAGUCCCGUACGGAACG,0.597
18,GUUCCGUUGGCGUUAUGGUAACGCGUCUCCCUCCUAAGGGGAAGACUGCGGGUUCGAGUCCCGUACGGAACG,0.707
19,GUUCCGUUGGCGUUAUGGUAACGCGUCUCCCUCCUACGGAGAAGACUGCGGGUUCGAGUCCAGUAAGGAACG,0.574
20,GUUCCGUUGGCGUUAUGGUAACGCGUCUCCCUCCUAAGGAGAAGGCUGCGGGCUCGAGUCCCGUUCGGAACG,≤ 0.5
21,GUUCCGUUGGCGUUAUGGUAACGCGUCUCCCUCCUAUGGAGAAGACUGCGGGUUCGAGACCCGUACGGAACG,≤ 0.5
22,GUUCCGUUGGCGUUAUGGUAGCGCGUCUCCCUCGUAAGGAGAAGACUGCGGGUUCGUGUCCCGUACGGUACG,0.655
23,GUUCCGUUGGCGUUAUGGUAACGCGUCUCCCUCCUACGGAGAAAACUGCGGGUUCGAGUCCCGUACGGAACG,0.757
24,GUUCCGUUGGCGUUAUGGUAACGCGUCUCCCUCCUAAGGGGAAGACUGCGGGUUCGAGUCCGGUACGGAACG,≤ 0.5
25,GUUCCGUUGGCGUUAUGGUAACGCGUCUCCCUCCUAUGGAGAAGACUGCGGGUUCGAGUCCGGUACGGAUCG,≤ 0.5

row,Variant,yeast fitness
1,GUUCCGUUGGCGUUAUGGUAUCGCGUCUCCCUCCUAAGGAGAAGACUGCGGGUUCGAGUCCCGUACGGCACG,0.566
2,GUUCCGUUGGCGUUAUGGUAACGCGUCUCCCUCCUAAGGAGAAGUCUGCGGGUUCGAGUCCCGUACGGAACG,0.572
3,GUUCCGUUGGCGUUAUGGUAACGCGUCUCCCUCCUAAGGAGAAGCCUGCGGGUUCGAGUCCCGUACGGAACG,0.653
4,GUUCCGUUGGCGUUAUGGUAGCGCGUCUCCCUCCUAAGGAGAAGACUGCGGGUUCGAGUCCCGUACGGACCG,0.543
5,GUUCCGUUGGCGUUAUGGUAACGCGUCUCCCUCCUACGGAGAAGAUUGCGCGUUCGAGUCCCGUAGGGAACG,0.529
6,GUUCCGUUGGCGUUAUGGUAGCGCGUCUCCCUCCUAAGGAGAAGACUGCGGGUUCGAGUCGCGUACGGAUCG,≤ 0.5
7,GUUCCGUUGGCGUUAUGGUAGCGCGUCUCCCUCCUAAGCAGAAGGCUGCGGGCUCGAGUCCUGUACGGAACG,≤ 0.5
8,GUUCCGUUGGCGUUAUGGUAACGCGUCUCCCUCCUAAGGUGAAGACUGCGGGUUCGAGUCCCGUACGGUACG,0.592
9,GUUCCGUUGGCGUUAUGGUAACGCGUCUCCCUCCUAAGGAGAAGACUGCGGGUUCGAGUCCCGUACGGACCG,0.596
10,GUUCCGUUGGCGUUAUGGUACCGCGUCUUCCUCCUAAGGAGAAGACUGCGGGUUCGAGUCCCGUACGGAACG,0.538
11,GUUCCGUUGGCGUUAUGGUAAAGCGUCUCCCUCCUAAGGAGAGGACUGCGGGUUCGAGUCCCGUACGCAACG,≤ 0.5
12,GUUCCGUUGGCGUUAUGGUAACGCGUCUCCCUCCUUAAGAGAAGACUGCGGGUUCGAGUCCCGUACGGAACG,≤ 0.5
13,GUUCCGUUGGCGUUAUGGUAUCGCGUCUCCCUCCUAAGGAGAAGACUGCGGGUUCGACUCCCGUACGGAACG,≤ 0.5
14,GUUCCGUUGGCGUUAUGGUAUCGCGUCUCCUUCCUAAGGAGAUCACUGCGGGUUCGAGUCCCGUACGGAACG,≤ 0.5
15,GUUCCGUUGGCGUUAUGGUAGCGCGUCUCCCUCCUAAGGAGAAGACUGCGGGUUCGAAUCCCGUACGGAACG,≤ 0.5
16,GUUCCGUUGGCGUUAUGGUACCGCGUCUCCCUCCUAAGGAAAAGGCUGCGGGUUCGAGUCCCGUACGGAACG,≤ 0.5
17,GUUCCGUUGGCGUUAUGGUAACGCGUCUCCCUCCUAAGGAGAGGACUGCGGGUUCGAGUCCUGUACGGAACG,≤ 0.5
18,GUUCCGUUGGCGUUAUGGUAACGCGUCUCCCUCCUAAGGAGCAGAAUGCGGGUUCGAGUCCCGUACGGAACG,≤ 0.5
19,GUUCCGUUGGCGUUAUGGUAACGCGUCUCCCUCCUAAGGAGAAGUCUGCGGGUUCGAGUCCCGUACGGCACG,0.539
20,GUUCCGUUGGCGUUAUGGUAACGCGUCUCCCUCCUUAAGAGAAGACUGCGGGUACGAGUCCCGUACGGAACG,0.536
21,GUUCCGUUGGCGUUAUGGUAACGCGUCUCCCUCCUGAGGGGAAGACUGCGGGUUCGAGUCCCGUUCGGAACG,≤ 0.5
22,GUUCCGUUGGCGUUAUGGUAACGCGUCUCCCUCCUUAGGAGAAGACUGCGGGUUCGAGUCCCGUACGGAACG,0.531
23,GUUCCGUUGGCGUUAUGGUAACGCGUCUCCCUCCUCAGGAGAAGACUGCGGGUUCGAGUCCCGUACGGAACG,0.586
24,GUUCCGUUGGCGUUAUGGUAACGCGUCUCCCUCCUAAGGAGACGACUGCGGGUUCGAGUCCUGUAUGGAACG,≤ 0.5
25,GUUCCGUUGGCGUUAUGGUACUGCGUCUCCCUGCUAAGGAGAAGACUGCGGGUUCGUGUGCCGUACGCAACG,≤ 0.5

row,Variant,yeast fitness
1,GUUCCGUUGGCGUUAUGGUAACGCGUCUCCCUCCUACGGAGAAAACUGCGGGUUCGAGUCCCGUACGGAGCG,0.551
2,GUUCCGUUGGCGUUAUGGUAUCGCGUCUCCCGCCUAGGGAGAAGGCUGCGGGUUAGAGUCCCGUACGGAACG,≤ 0.5
3,GUUCCGUUGGCGUUAUGGUAACGCGUCUCCCUCCUAAGGAGAAGACUGCGGGUUCGAGUCCCGUCCGGAACG,0.611
4,GUUCCGUUGGCGUUAUGGUAACGCGUCUCCCUCCUAAGGAGAAGACUGCGGGUUCGAGUCCCGUGCGGAACG,0.559
5,GUUCCGUUGGCGUUAUGGUAACGCGUCUCCCUCCUAAGGAGAAGACUGCGGGUUCGAGUCCCGUUCGGAACG,0.639
6,GUUCCGUUGGCGUUAUGGUAACGCGUCUCCCUCCUAAGGAGAGGACUGUGGGUUCGAGUCCCGUACGGAACG,≤ 0.5
7,GUUCCGUUGGCGUUAUGGUAACGCGUCUCCCUCCUAGGGAGAACCCUGCAGGUUGGAGUCCCGUAAGGAACG,0.539
8,GUUCCGUUGGCGUUAUGGUAACGCGUCUCCCUCCUAAGGAGAAGUCAGCGGGUUCGAGUCCCGUACGGAACG,≤ 0.5
9,GUUCCGUUGGCGUUAUGGUAACGCGUCUCCCUCCUAAGGAGUAGACUGCGGGUUCGUGUCCCGUACGGAUCG,≤ 0.5
10,GUUCCGUUGGCGUUAUGGUAGCGCGUCUCCCUCCUAAGCAGAAGGCUGCGGGUUCGAGUCCCGUACGGAACG,≤ 0.5
11,GUUCCGUUGGCGUUAUGGUAACGCGUCUCCCUCCUUAGGAAAAGACUGGGGGUUCGAGUCCCGUACGGAACG,≤ 0.5
12,GUUCCGUUGGCGUUAUGGUAACGCGUCUCCCUCCUAAGGAGAGGACUGCGGGUUGGAGUCCCGUACGGAACG,≤ 0.5
13,GUUCCGUUGGCGUUAUGGUAACGCGUCUCCCUCCUAAGGUGAAGACUGCGGGUUCGAGUCCCGUACAGAACG,0.539
14,GUUCCGUUGGCGUUAUGGUAACGCGUCUCCCUCCUAAGGAGAUGGCUGCGGGUUCGAGUCCCGUACGGAACG,0.634
15,GUUCCGUUGGCGUUAUGGUAACGCGUCUCCCUCCUUAGGAGAAGACUGCGGGUUCGAGUCCCGUACGGUACG,0.629
16,GUUCCGUUGGCGUUAUGGUAACGCGUCUCCCUCCUGAGGGGAAGACUGCGGGUUCGAGUCCCGUACGGAACG,≤ 0.5
17,GUUCCGUUGGCGUUAUGGUAACGCGUCUCCCUCCUAAGGCGAAGACUGCGGGUUCGCGUCCCGUACGGAACG,≤ 0.5
18,GUUCCGUUGGCGUUAUGGUAACGCGUCUCCCUCCUAAGGAGUAGACUGCGGGUUCGAGUCCCGUGCGGCACG,≤ 0.5
19,GUUCCGUUGGCGUUAUGGUAACGCGUCUCCCUCCUAAGGAGAAGACUGCGGGUUCGCGUCCCGUACGGAACG,≤ 0.5
20,GUUCCGUUGGCGUUAUGGUAACGCGUCUCCCUCCUAAGGAGAAGACUGCGGGUUCGUGUCCCGUACGGAACG,≤ 0.5
21,GUUCCGUUGGCGUUAUGGUAACGCGUCUCCCUCCUAAGGAGCAGACUGCGGGUACGAGUCCCGUACCGUACG,≤ 0.5
22,GUUCCGUUGGCGUUAUGGUAACGCGUCUCCCUCCUAAGGAGACGAUUGCGGGUUCGAGUCCCGUACGGAACG,≤ 0.5
23,GUUCCGUUGGCGUUAUGGUAACGCGUCUCCCUCCUAUGGAGAAGACUGCGGGUUCGAGUCCCGUAUGGAACG,≤ 0.5
24,GUUCCGUUGGCGUUAUGGUAAAGCGUCUCCCUCCUAAGGAGAGGACUGUGGGUUCGAGUCCCGUACGGAACG,≤ 0.5
25,GUUCCGUUGGCGUUAUGGUAACGCGUCUCCCUCCUAAGGAGAUGGCUGCGGGUUCGAGUCCCGUACGAAACG,≤ 0.5
